Measured values from PMC3042207 (British Journal of Pharmacology, 2011).
Where “and” joins values, the source holds several entries; their conditions need not be identical. Equal values may be shown once.

Legend:
[1] = tested on: human liver microsomes (HLM); test: Oxidative metabolism of 4-HPR by human liver microsomes; assay type: in vitro ADME; details: 4-HPR 0-20 µM, 3 h, HPLC, mean ± SD, n≥3
Procedure, shortened: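 Termination is with ice-cold acetonitrile, then centrifugation at 10 000× g. The 4′-hydroxy and 4′-oxo metabolites are resolved by reversed-phase HPLC with photodiode-array detection. Vmax is derived from formation rates; mean ± SD, n ≥ 3.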

UGT 1A1 = target: T1, UGT 1A1 (Homo sapiens, UniProt P22309); test: Glucuronidation of 4-HPR by UGT 1A1 supersomes; assay type: in vitro ADME; details: UGT 1A1, 1 mg·mL^−1; 4-HPR 0-2000 µM, 3 h
T1 sequence (P22309 26-533): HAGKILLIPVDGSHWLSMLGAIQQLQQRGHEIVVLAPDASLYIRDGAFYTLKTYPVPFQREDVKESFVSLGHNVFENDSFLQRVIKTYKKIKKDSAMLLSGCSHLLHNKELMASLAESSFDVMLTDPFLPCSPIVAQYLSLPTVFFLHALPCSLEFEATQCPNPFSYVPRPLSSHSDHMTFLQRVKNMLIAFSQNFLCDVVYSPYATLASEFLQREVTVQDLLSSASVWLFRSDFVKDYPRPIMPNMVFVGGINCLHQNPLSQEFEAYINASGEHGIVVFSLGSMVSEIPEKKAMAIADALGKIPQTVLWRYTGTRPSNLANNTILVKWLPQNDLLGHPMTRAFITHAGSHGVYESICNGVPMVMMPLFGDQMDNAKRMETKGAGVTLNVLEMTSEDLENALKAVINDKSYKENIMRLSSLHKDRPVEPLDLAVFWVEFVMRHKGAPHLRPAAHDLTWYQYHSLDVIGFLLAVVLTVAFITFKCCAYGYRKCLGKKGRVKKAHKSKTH

UGT 1A3 = target: T2, UGT 1A3 (Homo sapiens, UniProt P35503); test: Glucuronidation of 4-HPR by UGT 1A3 supersomes; assay type: in vitro ADME; details: UGT 1A3, 1 mg·mL^−1; 4-HPR 0-2000 µM, 3 h
T2 sequence (P35503 29-534): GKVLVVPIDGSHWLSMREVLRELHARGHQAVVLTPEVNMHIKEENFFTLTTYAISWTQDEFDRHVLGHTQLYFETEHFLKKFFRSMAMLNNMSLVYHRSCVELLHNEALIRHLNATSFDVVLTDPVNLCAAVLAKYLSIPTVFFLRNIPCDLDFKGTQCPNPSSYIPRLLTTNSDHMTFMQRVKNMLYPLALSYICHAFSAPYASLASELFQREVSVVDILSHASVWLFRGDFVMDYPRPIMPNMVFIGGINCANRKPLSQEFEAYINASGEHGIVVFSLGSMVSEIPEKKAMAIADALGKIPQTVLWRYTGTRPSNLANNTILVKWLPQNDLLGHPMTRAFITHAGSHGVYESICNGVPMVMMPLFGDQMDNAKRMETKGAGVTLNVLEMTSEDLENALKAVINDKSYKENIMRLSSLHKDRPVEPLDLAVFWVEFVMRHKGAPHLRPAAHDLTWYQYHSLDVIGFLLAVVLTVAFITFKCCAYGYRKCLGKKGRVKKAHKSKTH

UGT 1A6 = target: T3, UGT 1A6 (Homo sapiens, UniProt P19224); test: Glucuronidation of 4-HPR by UGT 1A6 supersomes; assay type: in vitro ADME; details: UGT 1A6, 1 mg·mL^−1; 4-HPR 0-2000 µM, 3 h
T3 sequence (P19224 27-532): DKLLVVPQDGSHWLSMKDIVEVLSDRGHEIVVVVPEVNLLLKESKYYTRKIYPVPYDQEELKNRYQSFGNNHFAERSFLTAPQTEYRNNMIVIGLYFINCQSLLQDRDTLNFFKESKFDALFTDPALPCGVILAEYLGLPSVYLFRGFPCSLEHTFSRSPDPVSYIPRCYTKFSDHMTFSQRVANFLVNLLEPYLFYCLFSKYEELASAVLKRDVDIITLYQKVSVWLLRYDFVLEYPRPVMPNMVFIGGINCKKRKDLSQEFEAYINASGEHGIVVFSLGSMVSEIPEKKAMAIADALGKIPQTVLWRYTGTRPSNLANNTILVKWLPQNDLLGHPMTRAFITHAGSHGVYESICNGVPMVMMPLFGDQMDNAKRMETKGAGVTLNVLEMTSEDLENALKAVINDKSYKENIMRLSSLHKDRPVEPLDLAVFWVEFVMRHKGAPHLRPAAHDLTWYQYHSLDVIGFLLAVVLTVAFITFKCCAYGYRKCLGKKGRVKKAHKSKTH

[2] = Glucuronidation of 4-HPR by human intestinal microsomes; assay type: in vitro ADME; details: human, human intestinal microsomes, pH 7.5
Procedure, shortened: (§1)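 Intestinal or liver microsomes at 1 mg·mL−1 are incubated with 0–2000 µM substrate (13 levels) for 3 h at 37°C. The buffer is 50 mM Tris-HCl, pH 7.5, with alamethicin 25 µg·mL−1, 8 mM MgCl2, 2 mM UDP-glucuronic acid and 0.25% methanol. Reactions are started with enzyme and stopped with ice-cold acetonitrile. The glucuronide is quantified by C18 HPLC, with identity confirmed by β-glucuronidase. Vmax is in peak area units·min−1; mean ± SD of three independent experiments.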

[3] = tested on: human intestinal microsomes (HIM); test: as above; assay type: in vitro ADME; details: HIM, 1 mg·mL^−1; 4-HPR 0-2000 µM, 3 h
Procedure, shortened: as §1

[4] = Glucuronidation of 4-HPR by human liver microsomes; assay type: in vitro ADME; details: human, human liver microsomes, pH 7.5
Procedure, shortened: as §1

[5] = tested on: human liver microsomes (HLM); test: Glucuronidation of 4-HPR by human liver microsomes; assay type: in vitro ADME; details: HLM, 1 mg·mL^−1; 4-HPR 0-2000 µM, 3 h
Procedure, shortened: as §1

[6] = tested on: human liver microsomes (HLM); test: Formation of 4-MPR from 4-HPR by HLM with SAM; assay type: in vitro ADME; details: HLM 0.5 mg·mL^−1, 0–100 µM 4-HPR, 0.2 mM SAM, 3 h
individual human CYPs = assay type: in vitro ADME; details: CYPs 3A4, 3A5 and 2C8 supersomes
Procedure, shortened: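 Reactions are stopped with acetonitrile and the 4′-hydroxy metabolite is measured by HPLC. With no authentic standard, Vmax is given in peak area units·min−1. Values are mean ± SD of at least three experiments.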

[7] = mouse model; ref Maurer et al., 2007; cited from earlier work

- Vmax, 4-HPR glucuronide formation (UGT 1A1): 577 ± 34 peak area U·min^−1
- Vmax, 4-HPR glucuronide formation (UGT 1A3): 317 ± 18 peak area U·min^−1
- Vmax, 4-HPR glucuronide formation (UGT 1A6): 124 ± 6 peak area U·min^−1
- Km at 3 h [2]: 1210 ± 202 µM
- Km at 3 h [4]: 540 ± 69 µM
- Km ([6]; read-out: Km, 4-MPR formation): 236 µM
SMILES: CC1=C(/C=C/C(C)=C/C=C/C(C)=C/C(=O)Nc2ccc(O)cc2)C(C)(C)CCC1 [4-HPR, fenretinide]
- Vmax, 4′-OH 4-HPR formation [1]: 28 peak area U·min^−1 and 28 ± 6 peak area U·min^−1
- Vmax, 4′-oxo 4-HPR formation [1]: 131 peak area U·min^−1 and 131 ± 14 peak area U·min^−1
- Vmax, 4-HPR glucuronide formation, per pmol UGT (UGT 1A1): 0.62 peak area U·min^−1·pmol^−1 UGT and 0.62 ± 0.04 peak area U·min^−1·pmol^−1 UGT
- Vmax, 4-HPR glucuronide formation, per pmol UGT (UGT 1A3): 2.11 peak area U·min^−1·pmol^−1 UGT and 2.11 ± 0.12 peak area U·min^−1·pmol^−1 UGT
- Vmax, 4-HPR glucuronide formation, per pmol UGT (UGT 1A6): 0.02 peak area U·min^−1·pmol^−1 UGT and 0.02 ± 0.001 peak area U·min^−1·pmol^−1 UGT
- Vmax, 4-HPR glucuronide formation [3]: 418 ± 38 peak area U·min^−1
- Vmax, 4-HPR glucuronide formation [5]: 679 ± 39 peak area U·min^−1
- Vmax, 4-MPR formation ([6]; calculated): 823 peak U·min^−1
- Vmax, 4′-OH 4-HPR production, range over supersomes expressing individual CYPs (individual human CYPs): 115–282 peak area U·min^−1
- increase of plasma concentrations, lipid matrix vs oil-based capsules [7]: up to seven-fold
